Results: PubChem BioAssay AID492951 (Molecular Libraries Program, Specialized Chemistry Center, …, 2010)
The source made the active and inactive calls.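 Rule for the calls: active = inhibition above 10%; inactive = the rest.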

Biological target: Hexokinase-4 (Homo sapiens) (UniProt P35557)
Experiment: human glucokinase inhibition, counter-screen for TbHK1 inhibitor project, biochemical, recombinant hGlck (AID 492951)
Conditions: G6PDH-coupled NADH absorbance 340 nm, at 10 µM; active compounds read high
Summary of the method: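 Test system: recombinant human glucokinase, G6PDH-coupled; Medium: pH 7.9 TEA buffer, MgCl2, NAD+; Also added: 20 mM glucose as reaction starter, plus 1 mM ATP; Compound dosing: single final test compound dose of 10 µM; Schedule: 10 min preincubation at room temperature; Measured by: NADH formation by absorbance at 340 nm; Repeats: triplicate.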

Sequence of Hexokinase-4 (Homo sapiens) (P35557 whole entry, looked up): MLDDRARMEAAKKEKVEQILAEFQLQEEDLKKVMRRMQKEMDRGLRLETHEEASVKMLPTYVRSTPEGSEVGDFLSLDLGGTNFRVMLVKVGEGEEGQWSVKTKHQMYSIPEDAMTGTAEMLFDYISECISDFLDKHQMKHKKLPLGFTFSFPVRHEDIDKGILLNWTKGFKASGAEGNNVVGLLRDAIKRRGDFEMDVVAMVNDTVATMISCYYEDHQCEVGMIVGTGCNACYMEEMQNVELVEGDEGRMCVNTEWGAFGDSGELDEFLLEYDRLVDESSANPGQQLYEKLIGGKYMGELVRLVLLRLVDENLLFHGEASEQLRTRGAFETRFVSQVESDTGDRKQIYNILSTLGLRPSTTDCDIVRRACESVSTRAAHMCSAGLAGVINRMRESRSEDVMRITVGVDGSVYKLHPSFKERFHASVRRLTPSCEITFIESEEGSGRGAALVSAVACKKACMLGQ

Compound | outcome | inhibition
COc1ccc(-n2sc3ccccc3c2=O)cc1 | inactive | –
CC(C)(C)c1ccc(C(=O)Nc2cc(Cl)ccc2O)cc1 | inactive | –
CCCCCCCC(=O)Nc1cc(Cl)ccc1C(=O)O | inactive | –
O=C(Nc1ccccc1)n1sc2ccccc2c1=O | – | 32.9% (active)
COc1cc(C(=O)Nc2cc(Cl)ccc2C(=O)O)cc(OC)c1OC | inactive | –
C=C(C)c1ccc(C(=O)Nc2cc(Cl)ccc2C(=O)O)cc1 | – | 25.9% (active)
O=c1c2ccc(F)cc2sn1-c1ccccc1 | – | 37.8% (active)
O=C(Nc1cc(Cl)ccc1C(=O)O)c1ccncc1 | inactive | –
O=C(Cn1sc2ccccc2c1=O)Nc1ccc(I)cc1 | – | 36.2% (active)
O=C(Cn1sc2ccccc2c1=O)N1CCOCC1 | inactive | –
COC(=O)c1cc(Cl)ccc1NC(=O)c1ccc(OC)cc1 | inactive | –
O=C(Cn1sc2ccccc2c1=O)Nc1ccccc1F | inactive | –
COc1ccc(S(=O)(=O)Nc2cc(Cl)ccc2C(=O)O)cc1 | inactive | –
COc1ccc(C(=O)Nc2cc(Cl)ccc2C(=O)O)cc1 | – | 7.8% (inactive)
O=C(Cn1sc2ccccc2c1=O)Nc1ccccc1 | – | 7.03% (inactive)
O=C(Cn1sc2ccccc2c1=O)Nc1ccccc1Br | – | 9% (inactive)
Cn1sc2ccccc2c1=O | inactive | –
O=c1c2cc(Br)ccc2sn1-c1ccccc1 | – | 38.4% (active)
COc1ccc(C(=O)Nc2cc(I)ccc2C(=O)O)cc1 | inactive | –
O=c1c2cc(F)ccc2sn1-c1ccccc1Cl | – | 14.4% (active)
O=C(Cn1sc2ccccc2c1=O)Nc1ccccc1I | – | 14.5% (active)
